This note sets out measurements from paper PMC3962999 (The Biochemical journal, 2011).

Where a chain is given by its changes, count along the chain named.

In one assay the target is T1, PBD1 (PPIP5K1) (Homo sapiens, UniProt Q6PFW1).
T1 sequence (Q6PFW1 382-917): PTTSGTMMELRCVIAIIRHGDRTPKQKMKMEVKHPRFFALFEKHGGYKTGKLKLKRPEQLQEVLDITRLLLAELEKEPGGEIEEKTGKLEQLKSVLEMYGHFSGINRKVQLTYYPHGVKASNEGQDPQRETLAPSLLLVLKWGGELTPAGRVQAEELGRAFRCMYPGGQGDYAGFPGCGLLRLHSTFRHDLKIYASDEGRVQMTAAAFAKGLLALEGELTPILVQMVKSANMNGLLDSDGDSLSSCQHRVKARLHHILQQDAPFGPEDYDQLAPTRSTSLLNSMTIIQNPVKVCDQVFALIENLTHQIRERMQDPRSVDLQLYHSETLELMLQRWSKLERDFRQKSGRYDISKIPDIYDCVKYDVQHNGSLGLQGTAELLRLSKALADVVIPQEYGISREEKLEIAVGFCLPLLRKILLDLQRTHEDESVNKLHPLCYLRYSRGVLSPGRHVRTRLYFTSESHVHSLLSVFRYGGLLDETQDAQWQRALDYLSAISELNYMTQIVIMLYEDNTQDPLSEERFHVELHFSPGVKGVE
Kind of assay: SPR equilibrium binding to immobilized lipid vesicles, PBD1. The following applies: SPR, in words. The essentials: (§1)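 Large unilamellar vesicles (PtdCho/PtdE/test phosphoinositide 77:20:3) were captured on an L1 chip to 5000 RU. Signals were corrected against phosphoinositide-free vesicles. Kd came from nonlinear fitting of Req = Rmax/(1+Kd/C). Concentrations were: GRP-1 PH domain 2.5–125 nM; PBD1 on PtdIns(3,4,5)P₃ 5–150 nM; bisphosphate vesicles 75–1900 nM.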

The target in the next assay is T2, PBD2 (PPIP5K2) (Homo sapiens, UniProt O43314).
T2 sequence (O43314 371-901 isoform O43314-2): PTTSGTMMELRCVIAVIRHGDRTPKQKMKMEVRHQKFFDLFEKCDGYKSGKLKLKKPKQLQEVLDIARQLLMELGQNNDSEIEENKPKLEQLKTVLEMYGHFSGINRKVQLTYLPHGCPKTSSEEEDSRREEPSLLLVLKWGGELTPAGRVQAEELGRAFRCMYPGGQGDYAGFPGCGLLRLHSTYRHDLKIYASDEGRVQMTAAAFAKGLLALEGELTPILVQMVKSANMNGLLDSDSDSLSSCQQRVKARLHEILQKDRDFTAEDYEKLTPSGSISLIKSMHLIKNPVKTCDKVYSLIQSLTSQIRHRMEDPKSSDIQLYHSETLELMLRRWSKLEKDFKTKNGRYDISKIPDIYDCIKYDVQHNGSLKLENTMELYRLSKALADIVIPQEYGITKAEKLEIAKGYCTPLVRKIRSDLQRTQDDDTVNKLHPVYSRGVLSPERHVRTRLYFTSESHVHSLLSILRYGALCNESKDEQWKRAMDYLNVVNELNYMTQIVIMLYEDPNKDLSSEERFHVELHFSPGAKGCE
Kind of assay: SPR equilibrium binding to immobilized lipid vesicles, PBD2. The following applies: SPR, in words. The essentials:
as §1

Another assay has as its target T3, PBD1R417A (Homo sapiens, UniProt Q6PFW1, R417A).
T3 sequence (Q6PFW1 382-917 R417A): T1 sequence (Q6PFW1 382-917) with R36A
Kind of assay: SPR equilibrium binding, PBD1 R417A mutant. The following applies: results not shown.

Take PtdIns(4,5)P2: the “binding to PBD1” value on PBD1 (PPIP5K1) is “significantly weaker ligands”. In addition, the “binding to PBD2” value at PBD2 (PPIP5K2) is “relatively weakly”. On PBD1R417A, the “binding to PBD1 R417A” value is recorded as “eliminated all detectable binding”.
